Test results from article PMC6581564 (Biomacromolecules, 2019).

Tests used:
[1] = cited from earlier work
[2] = tested on: P. aeruginosa strain PAO1; experiment: Colistin efficacy; assay type: cell-based, Pseudomonas aeruginosa; conditions: colistin 8 or 16 μg/mL, 24 h
[3] = tested on: P. aeruginosa strain PAO1; experiment: Colistin MIC by modified broth microdilution assay; assay type: cell-based, Pseudomonas aeruginosa; conditions: in MHB, 37 °C, 24 hours, visual inspection
Outline: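 PAO1 grown overnight in Mueller-Hinton II broth (MHB) at 37 °C, then diluted into fresh MHB to about 3×10⁴ CFU/mL. Test compound stock in water was serially diluted 2-fold in MHB and mixed 1:10 with the inoculum (final 1 mg/mL to 0.4 μg/mL). Plates incubated 24 h at 37 °C. MIC taken as the lowest concentration with no visible growth.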

MUC5AC = MUC5AC (Sus scrofa, UniProt A0A8W4FM62); experiment: Equilibrium dialysis; assay type: binding, pig; conditions: mucin 0.5% w/v; for Mucin binding rank within the NIH Clinical Collection (NCC) set (ΔG): in PBS, 41 NCC molecules, 200 nM
Sequence of MUC5AC (A0A8W4FM62 1-4915): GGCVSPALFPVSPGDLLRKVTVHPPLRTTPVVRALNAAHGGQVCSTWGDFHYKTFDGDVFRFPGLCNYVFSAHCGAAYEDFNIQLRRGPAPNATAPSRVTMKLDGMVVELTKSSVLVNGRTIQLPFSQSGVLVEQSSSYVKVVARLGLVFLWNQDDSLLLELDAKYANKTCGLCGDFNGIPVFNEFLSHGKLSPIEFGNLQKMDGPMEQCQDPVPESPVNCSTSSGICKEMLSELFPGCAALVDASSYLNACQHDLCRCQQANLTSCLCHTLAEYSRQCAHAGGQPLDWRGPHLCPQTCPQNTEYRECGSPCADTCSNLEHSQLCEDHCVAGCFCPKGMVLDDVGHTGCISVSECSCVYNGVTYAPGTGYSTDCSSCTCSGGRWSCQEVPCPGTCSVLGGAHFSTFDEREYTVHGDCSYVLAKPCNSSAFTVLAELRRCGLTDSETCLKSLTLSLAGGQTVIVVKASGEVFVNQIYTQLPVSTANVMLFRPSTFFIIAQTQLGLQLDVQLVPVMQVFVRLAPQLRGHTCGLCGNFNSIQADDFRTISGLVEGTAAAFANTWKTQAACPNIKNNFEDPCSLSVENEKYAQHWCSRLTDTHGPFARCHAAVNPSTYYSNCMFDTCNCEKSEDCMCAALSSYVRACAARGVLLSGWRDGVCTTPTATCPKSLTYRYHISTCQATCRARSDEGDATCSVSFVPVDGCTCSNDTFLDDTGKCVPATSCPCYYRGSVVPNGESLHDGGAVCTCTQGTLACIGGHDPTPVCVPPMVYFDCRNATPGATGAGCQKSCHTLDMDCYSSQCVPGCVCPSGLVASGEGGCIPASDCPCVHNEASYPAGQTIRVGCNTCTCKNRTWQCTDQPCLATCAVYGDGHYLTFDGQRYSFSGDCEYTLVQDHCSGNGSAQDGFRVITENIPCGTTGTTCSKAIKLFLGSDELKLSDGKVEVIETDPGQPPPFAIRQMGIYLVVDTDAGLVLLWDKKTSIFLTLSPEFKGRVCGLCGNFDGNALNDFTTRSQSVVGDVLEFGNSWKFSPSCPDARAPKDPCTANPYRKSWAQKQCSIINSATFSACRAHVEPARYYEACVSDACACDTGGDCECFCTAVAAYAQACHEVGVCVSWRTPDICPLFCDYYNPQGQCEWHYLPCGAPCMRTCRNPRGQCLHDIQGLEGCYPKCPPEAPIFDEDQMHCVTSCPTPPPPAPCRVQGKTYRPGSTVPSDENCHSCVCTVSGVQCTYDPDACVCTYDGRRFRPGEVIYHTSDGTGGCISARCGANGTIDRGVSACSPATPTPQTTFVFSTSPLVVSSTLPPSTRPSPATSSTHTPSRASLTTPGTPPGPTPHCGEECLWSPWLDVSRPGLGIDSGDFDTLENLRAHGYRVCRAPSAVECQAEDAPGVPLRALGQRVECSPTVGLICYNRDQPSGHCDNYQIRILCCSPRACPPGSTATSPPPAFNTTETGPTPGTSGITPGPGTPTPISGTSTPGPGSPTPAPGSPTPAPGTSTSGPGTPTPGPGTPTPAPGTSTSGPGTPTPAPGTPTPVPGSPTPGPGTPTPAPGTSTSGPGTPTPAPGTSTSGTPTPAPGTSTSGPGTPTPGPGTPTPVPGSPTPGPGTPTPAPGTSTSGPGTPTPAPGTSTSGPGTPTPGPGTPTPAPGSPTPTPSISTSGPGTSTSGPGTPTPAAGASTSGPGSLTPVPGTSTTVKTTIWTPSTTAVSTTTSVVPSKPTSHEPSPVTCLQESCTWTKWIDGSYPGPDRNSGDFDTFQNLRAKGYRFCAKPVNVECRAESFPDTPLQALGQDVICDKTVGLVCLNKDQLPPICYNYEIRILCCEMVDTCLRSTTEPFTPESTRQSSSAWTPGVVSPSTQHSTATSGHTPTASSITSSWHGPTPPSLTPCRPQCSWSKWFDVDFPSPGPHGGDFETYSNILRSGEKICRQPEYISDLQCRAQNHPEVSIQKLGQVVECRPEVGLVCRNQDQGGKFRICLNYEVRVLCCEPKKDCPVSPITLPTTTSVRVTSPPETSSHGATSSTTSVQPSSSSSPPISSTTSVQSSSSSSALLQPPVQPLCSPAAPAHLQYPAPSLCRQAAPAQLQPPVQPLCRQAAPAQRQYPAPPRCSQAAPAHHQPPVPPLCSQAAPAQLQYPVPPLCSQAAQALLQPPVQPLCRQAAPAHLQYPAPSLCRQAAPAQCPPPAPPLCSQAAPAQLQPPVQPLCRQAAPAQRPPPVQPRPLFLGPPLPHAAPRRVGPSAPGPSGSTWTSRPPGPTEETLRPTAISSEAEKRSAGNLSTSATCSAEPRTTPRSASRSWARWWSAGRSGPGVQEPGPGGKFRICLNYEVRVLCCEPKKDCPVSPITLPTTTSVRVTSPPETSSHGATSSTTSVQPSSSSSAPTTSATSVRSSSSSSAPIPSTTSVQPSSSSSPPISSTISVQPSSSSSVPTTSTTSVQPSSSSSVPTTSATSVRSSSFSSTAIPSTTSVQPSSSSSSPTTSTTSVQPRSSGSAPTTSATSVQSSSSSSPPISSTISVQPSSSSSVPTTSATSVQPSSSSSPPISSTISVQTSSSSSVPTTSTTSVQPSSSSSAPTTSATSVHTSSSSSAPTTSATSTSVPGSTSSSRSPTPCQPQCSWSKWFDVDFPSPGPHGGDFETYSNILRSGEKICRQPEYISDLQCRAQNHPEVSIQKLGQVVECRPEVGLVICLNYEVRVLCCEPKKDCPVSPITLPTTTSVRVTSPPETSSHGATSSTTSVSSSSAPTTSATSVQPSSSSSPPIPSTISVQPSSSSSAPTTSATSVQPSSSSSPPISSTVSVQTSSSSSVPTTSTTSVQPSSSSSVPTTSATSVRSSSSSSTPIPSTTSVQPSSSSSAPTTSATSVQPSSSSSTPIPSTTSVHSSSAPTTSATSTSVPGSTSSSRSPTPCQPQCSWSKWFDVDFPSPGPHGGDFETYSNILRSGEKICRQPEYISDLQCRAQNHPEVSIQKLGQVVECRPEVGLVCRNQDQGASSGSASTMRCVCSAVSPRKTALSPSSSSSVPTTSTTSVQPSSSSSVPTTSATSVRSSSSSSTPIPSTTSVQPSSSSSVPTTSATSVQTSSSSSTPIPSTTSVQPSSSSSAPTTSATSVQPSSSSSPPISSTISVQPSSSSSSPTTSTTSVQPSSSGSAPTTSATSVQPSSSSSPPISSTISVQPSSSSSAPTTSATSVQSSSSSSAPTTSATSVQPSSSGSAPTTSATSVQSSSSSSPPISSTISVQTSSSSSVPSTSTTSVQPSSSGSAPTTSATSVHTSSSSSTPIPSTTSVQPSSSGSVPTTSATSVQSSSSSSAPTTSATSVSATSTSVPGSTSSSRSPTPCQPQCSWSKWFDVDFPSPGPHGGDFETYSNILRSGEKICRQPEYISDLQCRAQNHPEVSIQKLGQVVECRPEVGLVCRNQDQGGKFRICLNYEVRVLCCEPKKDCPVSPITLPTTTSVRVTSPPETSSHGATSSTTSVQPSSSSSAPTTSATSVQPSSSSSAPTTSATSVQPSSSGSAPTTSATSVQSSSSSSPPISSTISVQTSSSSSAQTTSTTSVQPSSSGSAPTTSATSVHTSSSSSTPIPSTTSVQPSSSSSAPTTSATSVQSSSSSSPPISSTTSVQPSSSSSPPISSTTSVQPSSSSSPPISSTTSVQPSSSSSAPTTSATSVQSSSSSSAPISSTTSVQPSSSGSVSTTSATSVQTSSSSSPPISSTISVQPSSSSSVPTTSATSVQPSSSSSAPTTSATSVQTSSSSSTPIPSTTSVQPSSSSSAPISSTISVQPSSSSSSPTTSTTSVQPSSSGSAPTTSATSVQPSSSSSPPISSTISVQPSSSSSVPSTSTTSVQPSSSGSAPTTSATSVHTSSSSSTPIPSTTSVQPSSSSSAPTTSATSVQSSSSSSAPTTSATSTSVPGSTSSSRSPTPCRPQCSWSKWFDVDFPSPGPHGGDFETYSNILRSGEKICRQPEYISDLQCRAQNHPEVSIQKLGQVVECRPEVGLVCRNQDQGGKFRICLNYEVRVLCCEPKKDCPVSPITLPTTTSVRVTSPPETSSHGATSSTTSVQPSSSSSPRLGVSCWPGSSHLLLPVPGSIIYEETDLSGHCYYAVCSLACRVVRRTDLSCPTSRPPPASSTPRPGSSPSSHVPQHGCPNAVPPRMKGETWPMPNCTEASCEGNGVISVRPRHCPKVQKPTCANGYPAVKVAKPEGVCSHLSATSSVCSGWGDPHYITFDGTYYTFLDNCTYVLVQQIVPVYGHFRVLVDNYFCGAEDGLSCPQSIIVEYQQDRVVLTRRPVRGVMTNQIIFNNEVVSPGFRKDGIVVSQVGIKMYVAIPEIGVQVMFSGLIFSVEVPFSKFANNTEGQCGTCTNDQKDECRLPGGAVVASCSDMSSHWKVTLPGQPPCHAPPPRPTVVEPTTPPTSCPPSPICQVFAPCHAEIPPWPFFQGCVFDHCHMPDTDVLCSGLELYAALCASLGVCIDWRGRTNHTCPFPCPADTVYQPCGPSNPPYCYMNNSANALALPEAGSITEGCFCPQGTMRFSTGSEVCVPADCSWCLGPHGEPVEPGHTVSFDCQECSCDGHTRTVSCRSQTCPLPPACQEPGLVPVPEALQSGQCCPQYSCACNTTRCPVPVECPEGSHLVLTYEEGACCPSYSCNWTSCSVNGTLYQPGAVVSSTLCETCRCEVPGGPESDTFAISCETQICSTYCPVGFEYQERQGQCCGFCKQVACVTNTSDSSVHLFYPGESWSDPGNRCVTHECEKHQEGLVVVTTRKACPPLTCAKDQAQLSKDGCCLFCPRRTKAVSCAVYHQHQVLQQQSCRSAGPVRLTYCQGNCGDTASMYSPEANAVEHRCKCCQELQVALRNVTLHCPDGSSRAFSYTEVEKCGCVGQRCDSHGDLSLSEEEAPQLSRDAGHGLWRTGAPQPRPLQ

Row | Compound | Molecular charge [1] | Mucin binding rank within the NIH Clinical Collection (NCC) set (ΔG) (MUC5AC) | other results
1 | NC[C@H]1O[C@H](O[C@H]2[C@H](O)[C@@H](O[C@H]3O[C@H](CO)[C@@H](O)[C@H](N)[C@H]3O)[C@H](N)C[C@@H]2N)[C@H](N)C[C@@H]1O [tobramycin] | +5 |  | 
2 | colistin | +5 |  | Effect of methylcellulose on colistin activity (surviving PAO1 cells, CFU) ([2]; MC 0.5% w/v in MHB): negligible effect; Effect of mucin on colistin activity (surviving PAO1 cells, CFU) ([2]; mucin 0.5% w/v in MHB): inhibited the effect of colistin to a substantial degree; MIC [3]: 8 µg/mL; Binding to mucin (ΔG; negative ΔG implies binding) (MUC5AC; colistin 10 μM, 4 h, 37 °C): bound to mucin
3 | CNCCCC12CCC(c3ccccc31)c1ccccc12 [maprotiline] |  | four strongest mucin binders | 
4 | Nc1nc(Cl)nc2c1ncn2[C@H]1C[C@H](O)[C@@H](CO)O1 [cladribine] |  | four strongest mucin binders | 
5 | O=c1c(-c2ccccc2)c1-c1ccccc1 [diphencyprone] |  | four strongest mucin binders | 
6 | COc1cccc2c1C(=O)c1c(O)c3c(c(O)c1C2=O)C[C@@](O)(C(=O)CO)C[C@@H]3O[C@H]1C[C@H](N)[C@H](O)[C@H](C)O1 [doxorubicin] |  | four strongest mucin binders | 
